An excerpt weighted towards active compounds, which were near 1% of everything screened.
PglD DTNB – PglD (C. jejuni) enzyme inhibition. purified PglD enzyme, DTNB colorimetric CoA detection. inhibition, % at 12.5 µM. 360,000 tested, 0.098% active. AID 602405; in the data active = inhibition above about 16%, passing the limit was not always enough
ERp5 inh – inhibitors of human ERp5. Q15084. ERp5 insulin aggregation, absorbance 650 nm, 90 min. inhibition, % at 9.99 µM. 350,000 tested, 0.05% active;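 active = mean replicate inhibition above about 25%, with every replicate also reaching it, limit read from the data, passing the limit was not always enough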
VIM-2 inh – inhibitors of Pseudomonas aeruginosa VIM-2 metallo-beta-lactamase | purified VIM-2, nitrocefin hydrolysis, epi-absorbance fluorescence | inhibition, % at 5.6 µM | 290,000 tested, 0.89% active;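 active = inhibition above the mean of all tested compounds plus 3 SD, cutoff set per screening run, cut at about 7.5% in these data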;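 also: red hydrolysis product quenches plate fluorescence so inhibitors raise well fluorescence; 0% = enzyme with DMSO and 100% = DMSO without enzyme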
PDI inh – PDI (human) enzyme inhibition; inhibition, % at 10 µM; 350,000 tested, 0.052% active; PDI insulin aggregation turbidity, A650, 90 min;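 active = mean inhibition across replicates of 30% or more, whatever share of single replicates reach that level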
IMP-1 inh-1 – blocks Pseudomonas aeruginosa IMP-1 metallo-beta-lactamase; purified IMP-1, nitrocefin hydrolysis, epi-absorbance fluorescence; inhibition, % at 5.6 µM; 290,000 tested, 0.45% active;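 active = inhibition above the mean plus 3 SD of all compounds in the same screening run, cut at about 4.5% in these data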;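 also: 0% = IMP-1 with DMSO and 100% = DMSO wells lacking enzyme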
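Test system: recombinant IMP-1 enzyme, purified / Medium: HEPES buffer pH 7.1 with ZnSO4 and Brij 35 / Doses: single dose, 5.6 µM / Times: 25 °C, 15 min preincubation, 25 min reaction / Detection: Epi-absorbance via hydrolysed-nitrocefin quenching of white-plate fluorescence, 480/530 nm, EDTA stop / Evaluation: percent inhibition from optical density relative to buffer-blank wells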
PvdQ inh – P. aeruginosa PvdQ acylase inhibition. AID 488965. purified PvdQ acylase, fluorescence plate reader. 340,000 tested, 0.063% active. inhibition, % at 10 µM; in the data active = inhibition above about 30%, passing the limit was not always enough;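 also: 0% = vehicle neutral wells and 100% = reference inhibitor wells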
IMP-1 inh-2 – IMP-1 inhibition, counter-screen for VIM-2 inhibitors. shares compounds with VIM-2 inh. purified IMP-1, nitrocefin hydrolysis, epi-absorbance fluorescence. 1,300 tested, under 10 active. inhibition, % at 5.6 µM. AID 1856; call rule not given here;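 also: 0% = enzyme with vehicle and 100% = vehicle without enzyme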
VIM-2 FRET inh – inhibits VIM-2 in FRET assay to exclude epi-absorbance artifacts. shares compounds with VIM-2 inh. purified VIM-2, CCF2 FRET substrate hydrolysis. inhibition, % at 5.6 µM. 1,300 tested, 23% active. AID 1857;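 active = inhibition above the mean of all tested compounds plus 3 SD, cut at about 19% in these data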;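 also: 0% = VIM-2 plus DMSO and 100% = no enzyme wells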
TEM-1 counter – TEM-1 inhibition, counter-screen for VIM-2 inhibitors; shares compounds with VIM-2 inh; Purified TEM-1, nitrocefin hydrolysis, epi-absorbance fluorescence; inhibition, % at 5.6 µM; 1,300 tested, 3% active; AID 1866;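 active = inhibition above that campaign's mean inhibition plus 3 SD, cut at about 0.46% in these data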;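 also: 0% = TEM-1 with DMSO and 100% = TEM-1 with 100 µM potassium clavulanate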
Target sequence (P62593 whole entry, looked up): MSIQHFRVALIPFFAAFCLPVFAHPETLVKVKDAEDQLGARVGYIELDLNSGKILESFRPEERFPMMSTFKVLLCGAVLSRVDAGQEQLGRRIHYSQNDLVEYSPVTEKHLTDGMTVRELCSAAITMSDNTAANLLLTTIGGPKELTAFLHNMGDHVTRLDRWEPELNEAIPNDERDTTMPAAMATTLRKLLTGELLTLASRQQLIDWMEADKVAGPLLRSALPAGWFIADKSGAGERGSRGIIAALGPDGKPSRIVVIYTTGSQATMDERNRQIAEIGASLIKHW
VIM-2 inh conf – confirmation of P. aeruginosa VIM-2 metallo-beta-lactamase inhibitors; shares compounds with VIM-2 inh; purified VIM-2, nitrocefin hydrolysis, epi-absorbance; inhibition, % at 5.6 µM; 1,300 tested, 96% active; AID 2187;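 active = inhibition of the VIM-2 beta-lactamase enzyme above about 11% from the earlier first-round screen, limit read from the data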;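 also: 0% = VIM-2 with DMSO and 100% = buffer wells without enzyme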
The depositor's hits bear a star.

`O=C(Nc1ccccc1Cl)N1CCN(c2ccc3nnc(-c4ccccc4)n3n2)CC1` gave PglD DTNB 0, VIM-2 inh 16*, PDI inh 12, IMP-1 inh-1 1, PvdQ inh -14, IMP-1 inh-2 0, VIM-2 FRET inh 8, TEM-1 counter -1 and VIM-2 inh conf 24*.
For O=P(O)(O)c1ccccc1OCCCCCOc1ccccc1P(=O)(O)O the results were PglD DTNB 0, VIM-2 inh 62*, PDI inh -4, IMP-1 inh-1 1, PvdQ inh -12, IMP-1 inh-2 -3, VIM-2 FRET inh 76*, TEM-1 counter -6 and VIM-2 inh conf 66*.
Cc1cc(=O)oc2c(C)c(OC(C)C(=O)NCCCn3ccnc3)ccc12 (stereo unspecified) was read as PglD DTNB 2, ERp5 inh 1, VIM-2 inh 16*, PDI inh 16, IMP-1 inh-1 -3, PvdQ inh 3, IMP-1 inh-2 -3, VIM-2 FRET inh -4, TEM-1 counter -7 and VIM-2 inh conf 31*.
Screening O=C(NCc1ccccc1)NC(=O)c1ccncc1 returned VIM-2 inh 0, PDI inh -5, IMP-1 inh-1 -2 and PvdQ inh -12.
`COc1ccc(N2CCN(Cc3cc4c(cc3O)CCC4)CC2)cc1` gave PglD DTNB 2, VIM-2 inh -2, PDI inh 11, IMP-1 inh-1 1 and PvdQ inh -16.
`CC(C)C[C@H]1CNC(=O)C(=O)N1C[C@H](Cc1ccc(O)cc1)NC(=O)Cc1ccccc1` gave ERp5 inh 6.
For COc1ccc(/C=C2/Sc3ccc(C(=O)NCCCN4CCOCC4)cc3NC2=O)cc1OC the results were PglD DTNB -1, ERp5 inh 0, VIM-2 inh 22*, PDI inh 6, IMP-1 inh-1 -4, PvdQ inh -5, IMP-1 inh-2 -4, VIM-2 FRET inh 19*, TEM-1 counter -13 and VIM-2 inh conf 25*.
Screening C[C@H]1CCCCO[C@H](CN(C)Cc2ccc(C(=O)O)cc2)[C@@H](C)CN([C@@H](C)CO)C(=O)c2cc(NC(=O)Nc3ccc(C(F)(F)F)cc3)ccc2O1 returned PglD DTNB -1 and ERp5 inh -2.
Screening COc1ccc(CN(C)C[C@@H]2Oc3ccc(NC(=O)CCCCCC(=O)Nc4ccccc4N)cc3CC(=O)N([C@H](C)CO)C[C@@H]2C)cc1 returned ERp5 inh 2.
CCOC(=O)c1cnc2c(cnn2C)c1NCCCn1ccnc1 was read as PglD DTNB -4, ERp5 inh -3, VIM-2 inh 75*, PDI inh 4, IMP-1 inh-1 -1, PvdQ inh 10, IMP-1 inh-2 -3, VIM-2 FRET inh -10, TEM-1 counter -4 and VIM-2 inh conf 81*.
`COc1cccc(/C=N/Nc2nn3cnnc3c3ccccc23)c1O` gave PglD DTNB -6, VIM-2 inh 0, PDI inh -6, IMP-1 inh-1 -3 and PvdQ inh 1.
`CCN(CC)CCNc1cc(C)c(C#N)c2nc3ccccc3n12` gave PglD DTNB -4, ERp5 inh -5, VIM-2 inh 22*, PDI inh 1, IMP-1 inh-1 -3, PvdQ inh -17, IMP-1 inh-2 -3, VIM-2 FRET inh -8, TEM-1 counter -6 and VIM-2 inh conf 37*.
`CCCN(C)C[C@H]1Oc2ncc(-c3ccccc3)cc2C(=O)N([C@@H](C)CO)C[C@H]1C` gave PglD DTNB 4 and ERp5 inh 11.
For O=C(CSc1nnc(NC(=O)c2ccccc2)s1)NCc1ccco1 the results were PglD DTNB -2, ERp5 inh -6, VIM-2 inh 25*, PDI inh -11, IMP-1 inh-1 -2, PvdQ inh -12, IMP-1 inh-2 -4, VIM-2 FRET inh 44*, TEM-1 counter -4 and VIM-2 inh conf 28*.
CO[C@@H]1CN(C)C(=O)c2cc(NC(=O)C3CCC3)ccc2OC[C@@H](C)N(Cc2ccccn2)C[C@@H]1C was read as PglD DTNB -4 and ERp5 inh 0.
